According to ChEMBL document CHEMBL5038619, “Interfering with the Tumor-Immune Interface: Making Way for Triazine-Based Small Molecules as Novel PD-L1 Inhibitors” (J Med Chem, 2021):
The source made the active and inactive calls. The calls are words filed in the database; no cut-off is given here.

Legend:
[1] = biological target: T1, Programmed cell death protein 1/Programmed cell death 1 ligand 1 (Homo sapiens, UniProt Q9NZQ7); experiment: Inhibition of human recombinant PD-1/PDL-1 interaction measured by HTRF assay; assay type: protein-complex assay
[2] = biological target: T1, Programmed cell death protein 1/Programmed cell death 1 ligand 1; experiment: Inhibition of PD-1/PDL-1 (unknown origin) binding; assay type: protein-complex assay
[3] = Cytotoxicity against human PBMC cells assessed as reduction in cell viability at 10 uM for 48 hrs by CCK-8 assay; assay type: toxicity, cell-based
Summary of the method: (§1)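 Cells were seeded at 1×10^4/well in triplicate and exposed to 0.1–100 μM compound with DMSO held at 0.02% in all wells. Untreated wells served as reference. After 24 or 48 h at 37 °C, 5% CO2, viability was read by CCK-8 at 450 nm (reference 600 nm). Results are percent survival versus untreated, mean ± SD of three independent experiments in triplicate.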

[4] = Cytotoxicity against human PBMC cells assessed as reduction in cell viability at 100 uM for 48 hrs by CCK-8 assay; assay type: toxicity, cell-based; summary of the method: as §1
HaCaT [5] = experiment: Cytotoxicity against human HaCaT cells assessed as reduction in cell viability at 100 uM for 24 hrs by CCK-8 assay; assay type: toxicity, cell-based; summary of the method: as §1
[6] = biological target: Programmed cell death 1 ligand 1 (Homo sapiens) (UniProt Q9NZQ7); conditions: dose 32.0 µM
PC-9 [7] = experiment: Cytotoxicity against human PC-9 cells assessed as reduction in cell viability at 10 uM for 48 hrs by CCK-8 assay; assay type: toxicity, cell-based; conditions: pc-9, 48 h; summary of the method: as §1
HaCaT [8] = experiment: Cytotoxicity against human HaCaT cells assessed as reduction in cell viability at 10 uM for 48 hrs by CCK-8 assay; assay type: toxicity, cell-based; summary of the method: as §1
PC-9 [9] = experiment: Cytotoxicity against human PC-9 cells assessed as reduction in cell viability at 10 uM for 24 hrs by CCK-8 assay; assay type: toxicity, cell-based; conditions: pc-9, 24 h; summary of the method: as §1
HCC827 [10] = experiment: Cytotoxicity against human HCC827 cells assessed as reduction in cell viability at 10 uM for 24 hrs by CCK-8 assay; assay type: toxicity, cell-based; conditions: hcc827, 24 h; summary of the method: as §1
HCC827 [11] = experiment: Immunomodulatory activity in human HCC827 cells expressing PD-L1 co-cultured stimulated PMBC cells assessed as reduction in cell viability at 1 uM for 48 hr by CCK8 assay; assay type: functional, cell-based
Summary of the method: (§2)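 PC9 or HCC827 cells were co-cultured 48 h with PBMCs, treated with 1 μM compound and stimulated 1 h later with anti-CD3/anti-CD28 (1 μg/mL each). PBMCs were then removed by PBS washes and viability of the remaining cancer cells was read by CCK-8. Results are percent survival versus untreated, mean ± SD of three independent experiments in triplicate.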

HCC827 [12] = experiment: Cytotoxicity against human HCC827 cells assessed as reduction in cell viability at 100 uM for 24 hrs by CCK-8 assay; assay type: toxicity, cell-based; conditions: hcc827, 24 h; summary of the method: as §1
PC-9 [13] = experiment: Immunomodulatory activity in human PC9 cells expressing PD-L1 co-cultured stimulated PMBC cells assessed as induction of apoptosis at 1 uM for 48 hr by Annexin V-FITC and propidium iodide based flow cytometry; assay type: functional, cell-based
Summary of the method: (§3)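 In the same PBMC/cancer-cell co-culture (1 μM compound for 1 h before TransAct anti-CD3/CD28 stimulation, 1 μg/mL each), cells were harvested after 48 h. They were stained with annexin V-FITC/PI and analysed by flow cytometry. Results are mean fraction of annexin V+ cells ± SD, three independent experiments.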

HaCaT [14] = experiment: Cytotoxicity against human HaCaT cells assessed as reduction in cell viability at 10 uM for 24 hrs by CCK-8 assay; assay type: toxicity, cell-based; summary of the method: as §1
HCC827 [15] = experiment: Immunomodulatory activity in human HCC827 cells expressing PD-L1 co-cultured stimulated PMBC cells assessed as IFN-gamma release level at 1 uM measured after 48 hr by ELISA; assay type: functional, cell-based
Summary of the method: (§4)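 Co-culture: PC9 or HCC827 cells (2×10^5/well) plus 2×10^6 PBMCs, 1 μM compound, then anti-CD3/anti-CD28 TransAct (1 μg/mL each) 1 h later. After 48 h, IFN-γ in the medium was measured by sandwich ELISA (450 nm). Values are mean ± SD of three independent experiments in triplicate; two-sided t-test.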

HCC827 [16] = experiment: Immunomodulatory activity in human HCC827 cells expressing PD-L1 co-cultured stimulated PMBC cells assessed as induction of apoptosis at 1 uM for 48 hr by Annexin V-FITC and propidium iodide based flow cytometry; assay type: functional, cell-based; summary of the method: as §3
PC-9 [17] = experiment: Immunomodulatory activity in human PC9 cells expressing PD-L1 assessed as morphological changes at 1 uM measured after 48 hrs by phase-contrast microscopy; assay type: functional, cell-based
[18] = Cytotoxicity against human PBMC cells assessed as reduction in cell viability at 100 uM for 24 hrs by CCK-8 assay; assay type: toxicity, cell-based; summary of the method: as §1
HCC827 [19] = experiment: Immunomodulatory activity in human HCC827 cells expressing PD-L1 assessed as morphological changes at 1 uM measured after 48 hrs by phase-contrast microscopy; assay type: functional, cell-based
HCC827 [20] = experiment: Immunomodulatory activity in human HCC827 cells expressing PD-L1 co-cultured stimulated PMBC cells assessed as morphological changes at 1 uM measured after 48 hrs by phase-contrast microscopy; assay type: functional, cell-based
Summary of the method: (§5)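 PC9 or HCC827 cells (2×10^5/well, 24 h) were co-cultured with 2×10^6 PBMCs. Compound was added at 1 μM, and 1 h later PBMCs were stimulated with anti-CD3/anti-CD28 TransAct (1 μg/mL each). Controls were unstimulated PBMCs and untreated cancer cells. After 48 h, phase-contrast microscopy was used to look for junction disruption, nuclear swelling, vacuolization, cytosol shrinkage and membrane rupture.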

PC-9 [21] = experiment: Cytotoxicity against human PC-9 cells assessed as reduction in cell viability at 100 uM for 24 hrs by CCK-8 assay; assay type: toxicity, cell-based; conditions: pc-9, 24 h; summary of the method: as §1
PC-9 [22] = experiment: Cytotoxicity against human PC-9 cells assessed as reduction in cell viability at 100 uM for 48 hrs by CCK-8 assay; assay type: toxicity, cell-based; conditions: pc-9, 48 h; summary of the method: as §1
HaCaT [23] = experiment: Cytotoxicity against human HaCaT cells assessed as reduction in cell viability at 100 uM for 48 hrs by CCK-8 assay; assay type: toxicity, cell-based; summary of the method: as §1
[24] = Cytotoxicity against human PBMC cells assessed as reduction in cell viability at 10 uM for 24 hrs by CCK-8 assay; assay type: toxicity, cell-based; summary of the method: as §1
PC-9 [25] = experiment: Immunomodulatory activity in human PC9 cells expressing PD-L1 co-cultured stimulated PMBC cells assessed as IFN-gamma release level at 1 uM measured after 48 hr by ELISA; assay type: functional, cell-based; summary of the method: as §4
HCC827 [26] = experiment: Cytotoxicity against human HCC827 cells assessed as reduction in cell viability at 10 uM for 48 hrs by CCK-8 assay; assay type: toxicity, cell-based; conditions: hcc827, 48 h; summary of the method: as §1
PC-9 [27] = experiment: Immunomodulatory activity in human PC9 cells expressing PD-L1 co-cultured stimulated PMBC cells assessed as reduction in cell viability at 1 uM for 48 hr by CCK8 assay; assay type: functional, cell-based; summary of the method: as §2
PC-9 [28] = experiment: Immunomodulatory activity in human PC9 cells expressing PD-L1 co-cultured stimulated PMBC cells assessed as morphological changes at 1 uM measured after 48 hrs by phase-contrast microscopy; assay type: functional, cell-based; summary of the method: as §5
HCC827 [29] = experiment: Cytotoxicity against human HCC827 cells assessed as reduction in cell viability at 100 uM for 48 hrs by CCK-8 assay; assay type: functional, cell-based; summary of the method: as §1
[30] = biological target: Programmed cell death 1 ligand 1 (Homo sapiens) (UniProt Q9NZQ7); experiment: Binding affinity to human PD-L1 expressing on exosomes assessed as decrease in […] intensity at 0.5 mM by STD-NMR spectroscopy
[31] = biological target: Programmed cell death 1 ligand 1 (Homo sapiens) (UniProt Q9NZQ7); experiment: Binding affinity to human PD-L1 expressing on exosomes assessed as decrease in […] intensity at 0.5 mM by WL-NMR spectroscopy

T1 sequence (Q15116 whole entry): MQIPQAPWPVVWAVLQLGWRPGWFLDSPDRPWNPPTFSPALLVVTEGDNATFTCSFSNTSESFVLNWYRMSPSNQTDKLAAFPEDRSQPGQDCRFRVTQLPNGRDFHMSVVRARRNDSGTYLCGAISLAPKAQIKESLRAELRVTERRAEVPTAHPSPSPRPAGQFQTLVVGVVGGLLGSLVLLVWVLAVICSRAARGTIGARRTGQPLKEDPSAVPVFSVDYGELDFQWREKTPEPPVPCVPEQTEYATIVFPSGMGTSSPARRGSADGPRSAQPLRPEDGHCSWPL
T1 sequence (Q9NZQ7 whole entry): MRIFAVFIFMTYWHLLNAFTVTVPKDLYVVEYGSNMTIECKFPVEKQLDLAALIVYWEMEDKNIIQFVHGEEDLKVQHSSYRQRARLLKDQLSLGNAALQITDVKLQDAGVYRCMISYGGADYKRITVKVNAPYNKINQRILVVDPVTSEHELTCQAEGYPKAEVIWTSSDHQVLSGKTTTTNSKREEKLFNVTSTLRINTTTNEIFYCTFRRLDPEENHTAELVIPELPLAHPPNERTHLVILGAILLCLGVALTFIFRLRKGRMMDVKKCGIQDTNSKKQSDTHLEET
Sequence of Programmed cell death 1 ligand 1 (Homo sapiens) (Q9NZQ7 whole entry): as above

Cc1c(COc2ncnc(N[C@@H](Cc3c[nH]cn3)C(=O)O)n2)cccc1-c1ccccc1
IC50 [1]: > 5000 nM

Cc1c(COc2ccc(CN3CCCC[C@H]3C(=O)NCCN)c(OCc3cccc(C#N)c3)c2)cccc1-c1ccccc1
IC50 [2]: 9.1 nM

COc1nc(OCc2cccc(-c3ccccc3)c2C)ccc1CNCCNC(C)=O
Activity [3]: Non-Toxic | Activity [4]: Toxic | Activity (HaCaT [5]): Toxic | Tm [6]: 53 °C | Activity (PC-9 [7]): Non-Toxic | Activity (HaCaT [8]): Non-Toxic | Activity (PC-9 [9]): Non-Toxic | Activity (HCC827 [10]): Non-Toxic | Activity (HCC827 [11]): Active | Activity (HCC827 [12]): Toxic | Activity (PC-9 [13]): Active | Activity (HaCaT [14]): Non-Toxic | Activity (HCC827 [15]): Active | Activity (HCC827 [16]): Active | Activity (PC-9 [17]): inactive | Activity [18]: Toxic | Activity (HCC827 [19]): inactive | Activity (HCC827 [20]): Active | Activity (PC-9 [21]): Toxic | Activity (PC-9 [22]): Toxic | Activity (HaCaT [23]): Toxic | Activity [24]: Non-Toxic | Activity (PC-9 [25]): Active | Activity (HCC827 [26]): Non-Toxic | Activity (PC-9 [27]): Active | Activity (PC-9 [28]): Active | Activity (HCC827 [29]): Toxic

CC(=O)NCCNc1ncnc(OCc2cccc(-c3ccccc3)c2C)n1
Activity [3]: Non-Toxic | Activity [4]: Toxic | Activity (HaCaT [5]): Toxic | Tm [6]: 49 °C | Activity (PC-9 [7]): Non-Toxic | Activity (HaCaT [8]): Non-Toxic | Activity (PC-9 [9]): Non-Toxic | Activity (HCC827 [10]): Non-Toxic | Activity (HCC827 [11]): Active | Activity (HCC827 [12]): Toxic | Activity (PC-9 [13]): Active | Activity (HaCaT [14]): Non-Toxic | Activity (HCC827 [15]): Active | Activity (HCC827 [16]): Active | Activity (PC-9 [17]): inactive | Activity (HCC827 [19]): inactive | Activity (HCC827 [20]): Active | Activity (PC-9 [21]): Toxic | Activity (PC-9 [22]): Toxic | Activity (HaCaT [23]): Toxic | Activity [24]: Non-Toxic | Activity (PC-9 [25]): Active | Activity (HCC827 [26]): Non-Toxic | IC50 [1]: 115 nM | Activity (PC-9 [27]): Active | Activity (PC-9 [28]): Active | Activity (HCC827 [29]): Toxic

CC(=O)NCCNc1nc(OCc2cccc(C#N)c2)nc(OCc2cccc(-c3ccccc3)c2C)n1
IC50 [1]: > 5000 nM

Cc1c(COc2ccc(CN[C@H](CO)C(=O)O)c(OCc3cncc(C#N)c3)n2)cccc1-c1ccccc1
IC50 [2]: 12 nM

Cc1c(COc2nc(N[C@@H](Cc3c[nH]cn3)C(=O)O)nc(OCc3cccc(C#N)c3)n2)cccc1-c1ccccc1
IC50 [1]: > 5000 nM

O=C(O)[C@@H]1CCCCN1Cc1ccc(OCc2cccc(-c3ccccc3)c2Br)c(Br)c1
IC50 [2]: 15 nM

COc1nc(NCCNC(C)=O)nc(OCc2cccc(-c3ccccc3)c2C)n1
IC50 [1]: 1530 nM

COC(=O)[C@H](Cc1c[nH]cn1)Nc1nc(OCc2cccc(C#N)c2)nc(OCc2cccc(-c3ccccc3)c2C)n1
IC50 [1]: > 5000 nM

CC(=O)NCCNc1nc(C)nc(OCc2cccc(-c3ccccc3)c2C)n1
IC50 [1]: > 5000 nM

Cc1c(COc2ncnc(NCCS(N)(=O)=O)n2)cccc1-c1ccccc1
IC50 [1]: 551 nM

Cc1c(COc2ncnc(NCCNS(C)(=O)=O)n2)cccc1-c1ccccc1
IC50 [1]: 241 nM

COc1cc(C(=O)N2CCC3C(c4ccccc4)=CC=CC32)ccc1CNCCO (configuration not stated)
IC50 [2]: 132 nM

CC(=O)NCCCNc1ncnc(OCc2cccc(-c3ccccc3)c2C)n1
IC50 [1]: 2150 nM

COC(=O)[C@H](Cc1c[nH]cn1)Nc1ncnc(OCc2cccc(-c3ccccc3)c2C)n1
Activity [30]: Active | Activity [31]: Active

Cc1c(COc2ccc(CNCCO)n3cnnc23)cccc1-c1ccc2c(c1)OCCO2
IC50 [2]: 92.3 nM

CC(C)(C)OC(=O)NCCNc1nc(OCc2ccccc2)nc(N2CCC[C@H]2C(=O)NCc2ccccc2)n1
IC50 [1]: > 5000 nM

CC(=O)NCCNc1nc(O)nc(OCc2cccc(-c3ccccc3)c2C)n1
IC50 [1]: > 5000 nM
